How the values were obtained:
[1] = target: T1, Membrane-associated tyrosine- and threonine-specific cdc2-inhibitory kinase (Homo sapiens, UniProt Q99640)
T1 sequence (Q99640 whole entry): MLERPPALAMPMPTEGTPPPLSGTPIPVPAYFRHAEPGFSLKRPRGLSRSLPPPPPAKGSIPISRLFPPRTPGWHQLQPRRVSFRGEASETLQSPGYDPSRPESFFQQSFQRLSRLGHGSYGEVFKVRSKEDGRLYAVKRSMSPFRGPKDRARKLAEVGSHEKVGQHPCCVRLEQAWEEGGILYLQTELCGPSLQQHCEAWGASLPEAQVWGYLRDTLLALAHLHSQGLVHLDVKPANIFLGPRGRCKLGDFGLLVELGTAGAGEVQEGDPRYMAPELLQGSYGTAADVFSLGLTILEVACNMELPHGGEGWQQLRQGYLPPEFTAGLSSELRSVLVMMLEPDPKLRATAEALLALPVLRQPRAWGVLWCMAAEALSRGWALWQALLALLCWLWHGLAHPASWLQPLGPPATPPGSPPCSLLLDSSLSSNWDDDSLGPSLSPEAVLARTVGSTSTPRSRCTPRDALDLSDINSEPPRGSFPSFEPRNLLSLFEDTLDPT

Ephrin type-B receptor 3 = target: T2, Ephrin type-B receptor 3 (Homo sapiens, UniProt P54753); assay: Inhibition of full length Nano-luc fused EPHB3 in human HEK-293T cells incubated for 2 hrs by cell based NanoBRET target engagement assay
T2 sequence (P54753 whole entry): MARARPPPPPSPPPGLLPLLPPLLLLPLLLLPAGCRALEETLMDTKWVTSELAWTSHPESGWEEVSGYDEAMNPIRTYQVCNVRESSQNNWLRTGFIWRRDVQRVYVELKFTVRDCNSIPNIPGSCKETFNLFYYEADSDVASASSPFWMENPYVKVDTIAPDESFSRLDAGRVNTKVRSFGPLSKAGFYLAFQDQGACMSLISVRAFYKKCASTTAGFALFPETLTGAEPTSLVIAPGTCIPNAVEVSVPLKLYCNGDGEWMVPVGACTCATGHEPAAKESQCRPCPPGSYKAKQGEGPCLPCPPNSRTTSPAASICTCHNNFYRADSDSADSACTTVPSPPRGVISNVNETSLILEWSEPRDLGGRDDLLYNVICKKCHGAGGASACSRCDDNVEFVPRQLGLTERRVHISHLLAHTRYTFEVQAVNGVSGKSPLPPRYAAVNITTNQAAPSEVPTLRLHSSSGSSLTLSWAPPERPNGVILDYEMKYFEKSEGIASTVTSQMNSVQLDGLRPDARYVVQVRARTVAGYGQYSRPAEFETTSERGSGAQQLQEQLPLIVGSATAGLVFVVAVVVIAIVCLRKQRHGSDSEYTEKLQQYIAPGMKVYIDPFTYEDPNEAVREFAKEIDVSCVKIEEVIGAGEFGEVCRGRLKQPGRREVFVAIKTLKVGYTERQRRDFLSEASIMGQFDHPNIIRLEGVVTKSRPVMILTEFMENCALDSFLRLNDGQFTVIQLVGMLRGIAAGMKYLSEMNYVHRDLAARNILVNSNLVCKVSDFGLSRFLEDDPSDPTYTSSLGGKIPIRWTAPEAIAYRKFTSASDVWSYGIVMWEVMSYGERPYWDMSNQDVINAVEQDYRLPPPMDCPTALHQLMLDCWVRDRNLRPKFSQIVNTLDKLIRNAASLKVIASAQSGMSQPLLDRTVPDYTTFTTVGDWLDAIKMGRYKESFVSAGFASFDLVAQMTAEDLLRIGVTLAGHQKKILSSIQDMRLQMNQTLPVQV
Summary of the method: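 HEK293T cells transiently transfected with the NanoLuc–kinase fusion vector plus carrier DNA and left overnight at 37 °C/5% CO2. Cells were resuspended in phenol red-free Opti-MEM at 17000 cells/well with the tracer. They were then exposed to compound for 2 h at 37 °C, and substrate/inhibitor mix was added. Acceptor (610 nm) and donor (450 nm) emissions were read.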

[2] = rat, in vivo, iv, 1 mg/kg, 24 h
[3] = Plasma protein binding in rat at 1 uM
[4] = rat, in vivo, po, 5 mg/kg, 24 h
Wee1-like protein kinase = Wee1-like protein kinase (Homo sapiens, UniProt P30291); assay: Inhibition of WEE1 (unknown origin)
Cytochrome P450 2D6 = Cytochrome P450 2D6 (Homo sapiens, UniProt P10635); assay: Inhibition of CYP2D6 (unknown origin)
[5] = Metabolic stability in human hepatocytes assessed as intrinsic clearance measured per 10^6 cells
Cytochrome P450 2C9 = Cytochrome P450 2C9 (Homo sapiens, UniProt P11712); assay: Inhibition of CYP2C9 (unknown origin)
[6] = Apparent permeability across apical to basolateral side in human Caco-2 cells
Cytochrome P450 3A4 = Cytochrome P450 3A4 (Homo sapiens, UniProt P08684); assay: Inhibition of CYP3A4 (unknown origin)
Cytochrome P450 3A4, sequence (P08684 whole entry): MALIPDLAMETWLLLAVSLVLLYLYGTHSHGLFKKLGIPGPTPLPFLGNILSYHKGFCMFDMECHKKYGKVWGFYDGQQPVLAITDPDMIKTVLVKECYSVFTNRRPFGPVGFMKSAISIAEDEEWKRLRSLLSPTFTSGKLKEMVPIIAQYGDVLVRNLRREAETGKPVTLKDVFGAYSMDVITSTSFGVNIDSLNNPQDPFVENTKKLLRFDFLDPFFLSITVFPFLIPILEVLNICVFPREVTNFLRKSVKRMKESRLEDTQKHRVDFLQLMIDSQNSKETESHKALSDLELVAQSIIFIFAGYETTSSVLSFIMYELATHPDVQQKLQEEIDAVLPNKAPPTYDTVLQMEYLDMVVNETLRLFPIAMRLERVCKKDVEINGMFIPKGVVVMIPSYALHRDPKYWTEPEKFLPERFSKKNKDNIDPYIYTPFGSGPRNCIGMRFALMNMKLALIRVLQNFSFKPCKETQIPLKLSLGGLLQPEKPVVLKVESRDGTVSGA

Wee1-like protein kinase, sequence (P30291 whole entry): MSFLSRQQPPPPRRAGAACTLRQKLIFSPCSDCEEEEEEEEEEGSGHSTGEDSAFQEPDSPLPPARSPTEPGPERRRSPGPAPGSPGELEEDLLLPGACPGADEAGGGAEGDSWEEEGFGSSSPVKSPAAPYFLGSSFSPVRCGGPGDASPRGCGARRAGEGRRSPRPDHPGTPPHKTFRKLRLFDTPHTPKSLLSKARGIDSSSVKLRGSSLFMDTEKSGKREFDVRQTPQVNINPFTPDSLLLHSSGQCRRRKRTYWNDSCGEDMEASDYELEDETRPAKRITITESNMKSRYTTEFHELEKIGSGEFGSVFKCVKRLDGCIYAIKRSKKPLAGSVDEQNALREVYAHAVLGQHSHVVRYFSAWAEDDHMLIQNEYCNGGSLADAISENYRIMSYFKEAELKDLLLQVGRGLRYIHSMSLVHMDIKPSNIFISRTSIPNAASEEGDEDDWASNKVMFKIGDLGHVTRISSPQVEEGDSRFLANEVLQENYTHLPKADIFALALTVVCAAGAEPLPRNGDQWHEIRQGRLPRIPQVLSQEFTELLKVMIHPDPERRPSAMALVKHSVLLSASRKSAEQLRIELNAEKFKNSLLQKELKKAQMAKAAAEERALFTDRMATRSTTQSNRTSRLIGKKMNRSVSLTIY
Cytochrome P450 2D6, sequence (P10635 whole entry): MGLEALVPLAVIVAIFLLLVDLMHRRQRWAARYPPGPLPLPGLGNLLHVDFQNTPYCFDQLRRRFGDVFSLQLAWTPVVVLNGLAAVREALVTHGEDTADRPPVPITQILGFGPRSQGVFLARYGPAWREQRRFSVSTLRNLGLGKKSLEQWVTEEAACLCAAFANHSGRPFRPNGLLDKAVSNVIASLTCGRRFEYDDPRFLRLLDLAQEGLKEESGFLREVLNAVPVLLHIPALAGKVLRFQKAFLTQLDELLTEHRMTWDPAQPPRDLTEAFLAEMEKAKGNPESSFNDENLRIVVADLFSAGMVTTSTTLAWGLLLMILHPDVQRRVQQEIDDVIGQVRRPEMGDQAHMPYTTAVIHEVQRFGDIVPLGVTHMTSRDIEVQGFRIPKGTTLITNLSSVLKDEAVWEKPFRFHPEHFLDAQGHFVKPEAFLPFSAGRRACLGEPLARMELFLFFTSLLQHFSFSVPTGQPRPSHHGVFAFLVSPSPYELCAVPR
Cytochrome P450 2C9, sequence (P11712 whole entry): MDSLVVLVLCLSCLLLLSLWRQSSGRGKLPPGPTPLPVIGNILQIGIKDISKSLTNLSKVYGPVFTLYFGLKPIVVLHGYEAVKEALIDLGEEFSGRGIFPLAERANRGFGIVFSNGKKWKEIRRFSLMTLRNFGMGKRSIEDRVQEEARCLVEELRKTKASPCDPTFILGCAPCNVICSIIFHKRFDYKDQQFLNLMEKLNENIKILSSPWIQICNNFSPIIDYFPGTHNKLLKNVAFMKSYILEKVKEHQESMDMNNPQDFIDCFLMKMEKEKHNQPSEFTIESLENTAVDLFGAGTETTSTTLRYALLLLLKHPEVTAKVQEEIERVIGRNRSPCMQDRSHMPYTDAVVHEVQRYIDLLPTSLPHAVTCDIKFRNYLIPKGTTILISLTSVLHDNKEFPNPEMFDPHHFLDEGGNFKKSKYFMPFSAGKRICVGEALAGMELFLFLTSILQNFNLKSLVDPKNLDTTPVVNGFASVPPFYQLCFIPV

Structure (SMILES): Cc1ccc(C(F)F)cc1-n1c(N)c(C(N)=O)c2nc3ccccc3nc21
- IC50 [1]: > 20 µM

Structure (SMILES): Cc1ccc(O)cc1-n1c(N)c(C(N)=O)c2cc3ccccc3nc21
- IC50 (Ephrin type-B receptor 3): 7 nM

Structure (SMILES): Cc1ccc(O)c(C)c1-n1c(N)c(C(N)=O)c2cc(C3CC3)cnc21
- CL free [2]: 170 mL/min/kg
- PPB [3]: 80.3%
- F [4]: 28%

Structure (SMILES): Cc1ccc(Cl)c(C)c1-n1c(N)c(C(N)=O)c2nc3ccccc3nc21
- IC50 [1]: > 20 µM

Structure (SMILES): Cc1ccc(O)c(C)c1-n1c(N)c(C(N)=O)c2cc(Cl)c(C)nc21
- CL free [2]: 731 mL/min/kg
- PPB [3]: 93.1%
- F [4]: 24%

Structure (SMILES): Cc1ccc(O)c(C)c1-n1c(N)c(C(N)=O)c2nc3cccc(C4=CCCC4)c3nc21
- IC50 [1]: < 0.003 µM

Structure (SMILES): Cc1ccc(N)cc1-n1c(N)c(C(N)=O)c2nc3ccccc3nc21
- IC50 [1]: > 20 µM

Structure (SMILES): Cc1ccc(O)c(C)c1-n1c(N)c(C(N)=O)c2nc3cc(Br)ccc3nc21
- IC50 [1]: < 0.003 µM

Structure (SMILES): Cc1ccccc1-n1c(N)c(C(N)=O)c2nc3ccccc3nc21
- IC50 [1]: > 20 µM

Structure (SMILES): Cc1c(O)cccc1-n1c(N)c(C(N)=O)c2nc3ccccc3nc21
- IC50 (Wee1-like protein kinase): 2200 nM

Structure (SMILES): Cc1ccc(O)c(C)c1-n1c(N)c(C(N)=O)c2nc3ccccc3nc21
- IC50 (Wee1-like protein kinase): 580 nM

Structure (SMILES): NC(=O)c1c(N)n(-c2cccc3[nH]cnc23)c2nc3ccccc3nc12
- IC50 [1]: > 20 µM

Structure (SMILES): NC(=O)c1c(N)n(-c2cccc3[nH]ccc23)c2nc3ccccc3nc12
- IC50 [1]: > 20 µM

Structure (SMILES): Cc1ccc(O)c(C)c1-n1c(N)c(C(N)=O)c2nc(N3CCOCC3)cnc21
- CL free [2]: 151 mL/min/kg
- PPB [3]: 62.8%
- IC50 (Cytochrome P450 2D6): > 30 µM
- CLH [5]: < 3 µL/min
- IC50 (Cytochrome P450 2C9): > 30 µM
- Papp [6]: 5.8 10^-6 cm/s
- IC50 (Cytochrome P450 3A4): > 30 µM
- F [4]: 18%

Reference: ChEMBL document CHEMBL5137074 (J Med Chem, 2022)
